Results reported in ChEMBL document CHEMBL3352764, “Rational design of novel CYP2A6 inhibitors” (Bioorg Med Chem, 2014).

What was measured:
[1] = molecular target: T1, Cytochrome P450 2A6 (Homo sapiens, UniProt P11509); assay: Inhibition of human CYP2A6 in baculovirus-infected insect cell system using […] as substrate preincubated for 10 mins by fluorescence assay
T1 sequence (P11509 whole entry): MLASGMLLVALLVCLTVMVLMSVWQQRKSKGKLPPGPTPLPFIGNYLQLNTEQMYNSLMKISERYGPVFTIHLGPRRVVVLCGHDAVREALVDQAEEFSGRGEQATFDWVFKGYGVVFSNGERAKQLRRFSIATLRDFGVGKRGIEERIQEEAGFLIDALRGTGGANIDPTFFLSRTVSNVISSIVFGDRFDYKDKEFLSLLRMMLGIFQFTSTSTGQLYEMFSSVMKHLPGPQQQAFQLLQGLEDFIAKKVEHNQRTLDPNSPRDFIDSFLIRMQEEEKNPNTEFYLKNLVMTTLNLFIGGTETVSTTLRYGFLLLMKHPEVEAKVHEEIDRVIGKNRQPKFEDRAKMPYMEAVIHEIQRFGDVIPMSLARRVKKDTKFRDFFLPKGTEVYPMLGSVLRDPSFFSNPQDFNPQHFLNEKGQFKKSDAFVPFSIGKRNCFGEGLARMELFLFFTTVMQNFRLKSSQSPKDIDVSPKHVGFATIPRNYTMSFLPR
Outline: (§1)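 Coumarin 7-hydroxylation by baculovirus/insect-cell human CYP2A6. Reaction started with NADPH (final 0.33 mM) and preincubated 10 min at 37 °C. Stopped with 10% TCA, then 1.6 M glycine-NaOH added; 7-hydroxycoumarin fluorescence read at ex 355/em 450 nm. Blanks subtracted; activity as % of control; IC50 by nonlinear fitting.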

[2] = molecular target: T1, Cytochrome P450 2A6; assay: Inhibition of human CYP2A6 in baculovirus-infected insect cell system using […] as substrate incubated for 30 mins prior to substrate addition measured after 10 mins by fluorescence assay; settings: for inhibition (INH): human, 10 min
[3] = molecular target: T1, Cytochrome P450 2A6; assay: (§2) Irreversible inhibition of human CYP2A6 in baculovirus-infected insect cell system using […] as substrate incubated for 10 mins by fluorescence assay
Outline: (§3)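 Inactivation: five inhibitor concentrations plus vehicle preincubated various times (including 0 min) with 5–20 pmol CYP2A6 and NADPH. Then diluted 10–40 fold into 50 mM Tris–HCl pH 7.4, 5 mM MgCl2, 10 µM coumarin, 0.3 mM NADPH, 10 min at 37 °C. Kobs from ln activity vs time; Kinact and Ki from double-reciprocal regression.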

[4] = molecular target: T2, CYP2A6 (Homo sapiens, UniProt P11509); assay: as §2; settings: human, probe coumarin (printed: coumarin 7); outline: as §3
T2 sequence (P11509 whole entry): T1 sequence (P11509 whole entry)

[5] = molecular target: T1, Cytochrome P450 2A6; assay: Inhibition of human CYP2A6 in baculovirus-infected insect cell system using […] as substrate in presence of mouse liver cytosolic fraction by fluorescence assay
[6] = molecular target: T1, Cytochrome P450 2A6; assay: Competitive inhibition of human CYP2A6 in baculovirus-infected insect cell system assessed as nicotine metabolism after 15 mins
Outline: (§4)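 Nicotine oxidation by expressed CYP2A6 (with P450 reductase and cytochrome b5): 10 pmol CYP and 10 pmol b5/ml, 1 mM NADPH, 50 µl cytosol, 50 mM Tris–HCl pH 7.4, 37 °C, 15 min. Stopped with 4% v/v Na2CO3; 5-methylcotinine internal standard; nicotine and metabolites quantified by HPLC. Drug concentrations expressed as free base.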

[7] = molecular target: T1, Cytochrome P450 2A6; assay: Irreversible inhibition of human CYP2A6 in baculovirus-infected insect cell system assessed as nicotine metabolism after 15 mins; outline: as §4
[8] = molecular target: T1, Cytochrome P450 2A6; assay: Reversible inhibition of human CYP2A6 in baculovirus-infected insect cell system using […] as substrate preincubated for 10 mins by fluorescence assay; outline: as §1
[9] = molecular target: T1, Cytochrome P450 2A6; assay: Mixed-type inhibition of human CYP2A6 in baculovirus-infected insect cell system assessed as nicotine metabolism after 15 mins; outline: as §4

Q: `O=Cc1c[nH]c2cccc(Br)c12` was tested. Which IC50 [1] did it give?
A: 12 µM

Q: What about the Ki [1] of the same compound?
A: 8.6 µM

Q: And the “inhibition (INH)” value [2]?
A: Active

Q: Which Ki ([3]; read-out: Ki) does the source give for `O=Cc1ccc2occc2c1` here?
A: 2.4 µM

Q: What about the kinact at 10 min [4] of the same compound?
A: 0.00133 s⁻¹

Q: And the IC50 [1]?
A: 0.4 µM

Q: What about the Ki [1] of the same compound?
A: 0.07 µM

Q: And the “inhibition (INH)” value [5]?
A: Not Active

Q: And the Ki [6]?
A: 5.5 µM

Q: What about the IC50 [2] of the same compound?
A: 0.05 µM

Q: `Cc1csc2ccc(Cl)cc12` was tested. Which IC50 [1] did it give?
A: 88 µM

Q: What about the “inhibition (INH)” value [2] of the same compound?
A: Active

Q: With `OCc1cc2ccccc2s1` as the compound, how does the IC50 [1] read?
A: 18 µM

Q: And the “inhibition (INH)” value [2]?
A: Active

Q: `Cc1ccc(C#N)cc1` was tested. Which IC50 [1] did it give?
A: 8.1 µM

Q: How did the IC50 [1] turn out when `NCc1cc2cc(Br)ccc2o1` was run?
A: < 100 µM

Q: For `N#CCc1csc2ccc(Cl)cc12`, which IC50 [1] is on record?
A: 51 µM

Q: And the “inhibition (INH)” value [2]?
A: Active

Q: How did the IC50 [1] turn out when `CNCc1cc2ccccc2s1` was run?
A: 0.5 µM

Q: And the “inhibition (INH)” value [2]?
A: Active

Q: For `NCc1cc2ccncc2s1`, which IC50 [1] is on record?
A: 5.2 µM

Q: And the “inhibition (INH)” value [2]?
A: Active

Q: Which results are given for `CNCc1cc2cccnc2s1`?
A: IC50 [1]: 2.2 µM; Ki [1]: 0.8 µM; inhibition (INH) [2]: Active

Q: How did the IC50 [1] turn out when `CCc1ccc(C#N)cc1` was run?
A: 7.4 µM

Q: For `O=CCc1coc2ccccc12`, which IC50 [1] is on record?
A: < 100 µM

Q: How did the Ki ([3]; read-out: Ki) turn out when `O=Cc1cc2cccnc2s1` was run?
A: 2.4 µM

Q: And the kinact at 10 min [4]?
A: 0.00133 s⁻¹

Q: And the IC50 [1]?
A: 8 µM

Q: What about the IC50 [2] of the same compound?
A: 0.4 µM

Q: What does the source list for `O=Cc1cc2ccncc2s1`?
A: IC50 [1]: 0.4 µM; Ki [1]: 0.06 µM; inhibition (INH) [5]: Not Active; Ki [6]: 4.2 µM; inhibition (INH) [2]: Active

Q: Which Ki [1] does the source give for `NCc1cc2ccccc2s1` here?
A: 0.01 µM

Q: And the “inhibition (INH)” value [2]?
A: Active

Q: How did the IC50 [1] turn out when `N#Cc1csc2ccc(Cl)cc12` was run?
A: 41 µM

Q: What about the “inhibition (INH)” value [2] of the same compound?
A: Active

Q: How did the IC50 [1] turn out when `O=Cc1cc2cc(Br)ccc2o1` was run?
A: 72 µM

Q: With `OCc1csc2ccccc12` as the compound, how does the IC50 [1] read?
A: 37 µM

Q: What about the “inhibition (INH)” value [2] of the same compound?
A: Active

Q: How did the IC50 [1] turn out when `Brc1ccc2[nH]ccc2c1` was run?
A: 7.4 µM

Q: And the “inhibition (INH)” value [2]?
A: Active

Q: How did the IC50 [1] turn out when `O=Cc1ccc2[nH]ccc2c1` was run?
A: 0.4 µM

Q: What about the Ki [1] of the same compound?
A: 0.07 µM

Q: What about the “inhibition (INH)” value [5] of the same compound?
A: Not Active

Q: What about the Ki [6] of the same compound?
A: 1.8 µM

Q: What about the “inhibition (INH)” value [2] of the same compound?
A: Active

Q: Which IC50 [1] does the source give for `OCc1cc2cc(Br)ccc2o1` here?
A: < 100 µM

Q: `O=Cc1c[nH]c2ccccc12` [3-FORMYLINDOLE] was tested. Which IC50 [1] did it give?
A: 79 µM

Q: What about the Ki [1] of the same compound?
A: 11 µM

Q: And the “inhibition (INH)” value [2]?
A: Active

Q: With `Cn1ccc2ccc(C=O)cc21` as the compound, how does the IC50 [1] read?
A: 8.4 µM

Q: What about the “inhibition (INH)” value [2] of the same compound?
A: Active

Q: Which results are given for `N#Cc1ccc2occc2c1`?
A: Ki ([3]; read-out: Ki): 2.4 µM; kinact at 10 min [4]: 0.00133 s⁻¹; IC50 [1]: 1.6 µM; Ki [1]: 0.1 µM; Ki [7]: 0.2 µM; IC50 [2]: 0.6 µM

Q: Which IC50 [1] does the source give for `N#Cc1cc2ccccc2o1` here?
A: 52 µM

Q: With `NCc1cc2cnccc2s1` as the compound, how does the IC50 [1] read?
A: 1 µM

Q: What about the “inhibition (INH)” value [2] of the same compound?
A: Active

Q: What does the source list for `O=Cc1csc2ccc(Br)cc12`?
A: Ki ([3]; read-out: Ki(app)): 1.5 µM; IC50 [1]: 5 µM; IC50 [2]: 0.5 µM

Q: Which results are given for `NC(=S)c1csc2ccncc12`?
A: IC50 [1]: 6.6 µM; inhibition (INH) [2]: Active

Q: Which IC50 [1] does the source give for `Brc1cc2ccccc2o1` here?
A: 140 µM

Q: Which IC50 [1] does the source give for `O=Cc1cccc2ccsc12` here?
A: 11 µM

Q: What about the “inhibition (INH)” value [2] of the same compound?
A: Active

Q: Which results are given for `Cc1cc2cc(N)ccc2[nH]1`?
A: IC50 [1]: 34 µM; inhibition (INH) [2]: Active

Q: For `CN(C)Cc1cc2cnccc2s1`, which IC50 [1] is on record?
A: 1.4 µM

Q: And the Ki [1]?
A: 0.6 µM

Q: And the “inhibition (INH)” value [8]?
A: Active

Q: And the Ki [6]?
A: 0.5 µM

Q: And the “inhibition (INH)” value [2]?
A: Active

Q: How did the IC50 [1] turn out when `CNCc1cc2cnccc2s1` was run?
A: 1.5 µM

Q: What about the “inhibition (INH)” value [2] of the same compound?
A: Active

Q: What does the source list for `NCc1csc2ccc(Cl)cc12`?
A: IC50 [1]: 0.4 µM; Ki [1]: 0.09 µM; Ki [9]: 6 µM; inhibition (INH) [2]: Active

Q: What does the source list for `O=Cc1cc2ccccc2s1`?
A: Ki ([3]; read-out: Ki(app)): 0.13 µM; IC50 [1]: 3.2 µM; IC50 [2]: 0.8 µM

Q: What does the source list for `Cn1ccc2cc(C=O)ccc21`?
A: IC50 [1]: 0.68 µM; inhibition (INH) [2]: Active

Q: With `O=Cc1ccc2cc[nH]c2c1` as the compound, how does the IC50 [1] read?
A: 1.5 µM

Q: What about the “inhibition (INH)” value [2] of the same compound?
A: Active

Q: For `O=C(Cl)c1csc2ccccc12`, which IC50 [1] is on record?
A: 270 µM

Q: `O=Cc1cc2cnccc2s1` was tested. Which IC50 [1] did it give?
A: 0.3 µM

Q: What about the Ki [1] of the same compound?
A: 0.07 µM

Q: What about the “inhibition (INH)” value [5] of the same compound?
A: Not Active

Q: And the “inhibition (INH)” value [8]?
A: Active

Q: What about the Ki [6] of the same compound?
A: 1.1 µM

Q: And the “inhibition (INH)” value [2]?
A: Active

Q: With `NCc1csc2ccc(Br)cc12` as the compound, how does the IC50 [1] read?
A: 0.7 µM

Q: What about the Ki [1] of the same compound?
A: 0.2 µM

Q: And the Ki [9]?
A: 0.8 µM

Q: And the “inhibition (INH)” value [8]?
A: Active

Q: What about the “inhibition (INH)” value [2] of the same compound?
A: Active

Q: Which IC50 [1] does the source give for `O=Cc1ccc2sccc2c1` here?
A: 0.9 µM

Q: And the “inhibition (INH)” value [2]?
A: Active

Q: Which IC50 [1] does the source give for `O=Cc1cc2ccccc2o1` here?
A: 17 µM

Q: Which results are given for `O=Cc1c[nH]c2cc(Br)ccc12`?
A: IC50 [1]: 57 µM; Ki [1]: 3.3 µM; inhibition (INH) [2]: Active

Q: How did the Ki ([3]; read-out: Ki) turn out when `O=Cc1cc2ccccc2[nH]1` was run?
A: 2.4 µM

Q: And the kinact at 10 min [4]?
A: 0.00133 s⁻¹

Q: What about the IC50 [1] of the same compound?
A: 11 µM

Q: And the IC50 [2]?
A: 1.8 µM

Q: `Cc1ccc2sc(C=O)cc2c1` was tested. Which IC50 [1] did it give?
A: 3.4 µM

Q: And the “inhibition (INH)” value [2]?
A: Active
